Data set [1] in a line: Cytotoxicity against mouse primary mesangial cells assessed as reduction in cell viability after 48 hrs by MTT assay. It counts as toxicity. In general terms: Tetrazolium assays rely on reduction of a dye to a coloured formazan, in cell work by metabolically active cells.
Data set [2] is described as follows: Cytotoxicity against human CA46 cells assessed as reduction in cell viability after 48 hrs by MTT assay. The settings on record: CA46, 48 h. Format: functional, cell-based.
The nature of data set [3]: Cytotoxicity against human Raji cells assessed as reduction in cell viability after 48 hrs by MTT assay. It counts as functional, cell-based.
Data set [4] is described as follows: Cytotoxicity against human A549 cells assessed as reduction in cell viability after 48 hrs by MTT assay. The following applies: A549, 48 h. It counts as functional, cell-based.
The nature of data set [5]: Cytotoxicity against human HeLa cells assessed as reduction in cell viability after 48 hrs by MTT assay. Format: functional, cell-based.
A short description of data set [6]: Binding affinity to 5'-Pu22-3' c-myc G-quadruplex DNA (unknown origin) assessed as maintainance of parallel c-myc G-quadruplex conformation at 2 equiv after 6 hrs in presence of KCl by CD-spectroscopic analysis. Summed up: (§1)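 Pu22 at 3 μM final in 10 mM Tris-HCl buffer with ligand at 2 equiv, with 100 mM KCl or without KCl; heated 95 °C 5 min, slowly cooled, held ≥6 h; CD spectra 230–330 nm, 1 mm quartz cell, 1 nm bandwidth and step, 0.5 s/point, average of two scans.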

Data set [7] can be described thus: Selectivity ratio of Kd for double stranded DNA (unknown origin) to Kd for biotinylated 5'-Pu22-3'-labelled c-myc G-quadruplex DNA.
The nature of data set [8]: Binding affinity to biotinylated double stranded DNA (unknown origin) after 240 secs by SPR assay. The method in brief:
(§2)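 SPR: biotinylated Pu22 and biotinylated duplex folded in 50 mM Tris-HCl pH 7.4, 150 mM KCl, 0.005% Tween20, captured (~1000 RU) on separate flow cells with a blank reference; ligand 0.0625–10 μM in running buffer, 240 s association then 240 s dissociation at 25 °C; equilibrium KD derived.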

A short description of data set [9]: Binding affinity to biotinylated 5'-Pu22-3'-labelled c-myc G-quadruplex DNA (unknown origin) after 240 secs by SPR assay. Summed up:
as §2
(In general: In SPR one partner is held on a chip, and binding of the other changes the refractive index at the surface.)

Data set [10] can be described thus: Binding affinity to 5'-FPu22T-3'-labelled c-myc G-quadruplex DNA (unknown origin) assessed as change in melting temperature at 2 uM in presence ds26 DNA of by FRET assay. Summed up:
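FRET melting of 0.4 μM labelled FPu22T with ligand 2.0 μM, alone or with 10-fold (4 μM), 50-fold (20 μM) or 100-fold (40 μM) excess unlabelled duplex ds26 as competitor; Tris-HCl 10 mM pH 7.4 with 10 or 60 mM KCl; ex 470/em 530 nm read every 1 °C from 37–99 °C, 30 s hold; ΔTm = Tm(DNA+ligand) − Tm(DNA).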

Data set [11] is described as follows: Binding affinity to F10T duplex DNA (unknown origin) assessed as change in melting temperature by FRET assay. The method in brief:
(§3)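 Fluorescence melting on real-time PCR instrument; 0.4 μM labelled oligonucleotide (FPu22T or duplex-forming F10T), ligand 2.0 μM, in 10 mM Tris-HCl pH 7.4 with 10 or 60 mM KCl; ex 470/em 530 nm at 1 °C steps over 37–99 °C, 30 s equilibration each; ΔTm = Tm(DNA+ligand) − Tm(DNA).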

A short description of data set [12]: Binding affinity to 5'-FPu22T-3'-labelled c-myc G-quadruplex DNA (unknown origin) assessed as change in melting temperature by FRET assay. Summed up: as §3
A short description of data set [13]: Binding affinity to 5'-Pu22-3' c-myc G-quadruplex DNA (unknown origin) assessed as induction of parallel c-myc G-quadruplex conformation at 2 equiv after 6 hrs in absence of KCl by CD-spectroscopic analysis. The method in brief:
as §1

Data set [14] is described as follows: Drug uptake in human HeLa cells at 10 uM after 48 hrs.

Activity calls are given as the source filed them. The rule behind the calls is not given here.

As to `O=C(CN1CCCC1)Nc1ccc(Nc2nc(-c3ccccc3NC(=O)CN3CCCC3)nc3ccccc23)cc1`, in data set [1], the 50% inhibitory concentration (IC50) at 48 h worked out at 16.5 µM. The half-inhibitory concentration (IC50) in [2] stood at 1.8 µM; in data set [3], 1.9 µM; in [4], 18.7 µM; in data set [5], 2.9 µM. The outcome in data set [6], in data set [10] and in data set [13] was Active. In addition, in data set [7], the Selectivity ratio is over 62.5. Moreover, the values for the Kd in data set [8] and in data set [9] were over 10 µM and 0.16 µM, respectively. In addition, the results for the ΔTm in data set [11] and in [12] were 0.6 °C and 13.3 °C, respectively. In data set [14], the Drug uptake entry is reported as “Active”.
As to `CN1CCN(CCC(=O)Nc2ccc(Nc3nc(-c4ccccc4NC(=O)CCN4CCN(C)CC4)nc4ccccc34)cc2)CC1`, in [1], the IC50 at 48 h was over 50 µM. In addition, the IC50 is 19.5 µM in data set [2], 27.8 µM in [3], over 50 µM in [4] and 20.1 µM in data set [5]. Further, the outcome in [6], in data set [10] and in data set [13] was Active. The same compound registered a Kd in data set [9] of 0.4 µM. Moreover, the thermal shift (ΔTm) in data set [11] was 0.3 °C; in data set [12], 13.2 °C.
Turning to `CCN(CC)CCNCCC(=O)Nc1ccc(Nc2nc(-c3ccccc3NC(=O)CCNCCN(CC)CC)nc3ccccc23)cc1`, in [1], the concentration for half-maximal inhibition (IC50) at 48 h was over 50 µM. Besides, the IC50 in [2], in data set [3], in data set [4] and in data set [5] was over 50 µM in each case. In addition, the result in data set [6], in data set [10] and in [13] was Active. For the same compound, the Kd in [9] is 0.21 µM. The ΔTm was determined as 0.6 °C in data set [11] and 18 °C in data set [12].
`O=C(CCN1CCCC1)Nc1ccc(Nc2nc(-c3ccccc3NC(=O)CCN3CCCC3)nc3ccccc23)cc1`: in [1], the 50% inhibitory concentration (IC50) at 48 h is 23.3 µM. The IC50 is 7.2 µM in [2], 4 µM in data set [3], 26.6 µM in [4] and 7 µM in data set [5]. The outcome in data set [6], in data set [10] and in data set [13] was Active. The Selectivity ratio in data set [7] was over 50. In addition, the dissociation constant (Kd) is over 10 µM in [8] and 0.2 µM in data set [9]. For the same compound, the results for the ΔTm in data set [11] and in data set [12] were 0.9 °C and 14.2 °C, respectively. Moreover, the Drug uptake entry in [14] was “Active”.
On to `CN(C)CCNCCC(=O)Nc1ccc(Nc2nc(-c3ccccc3NC(=O)CCNCCN(C)C)nc3ccccc23)cc1`, for which, in data set [1], the half-inhibitory concentration (IC50) at 48 h was over 50 µM. The IC50 in data set [2] was 28.2 µM; in data set [3], over 50 µM; in [4], over 50 µM; in [5] it was over 50 µM. Moreover, the outcome in data set [6], in data set [10] and in [13] was Active. The compound also came in with an equilibrium dissociation constant (Kd) in [9] of 0.14 µM. The values for the ΔTm in data set [11] and in [12] were 0.8 °C and 19.4 °C, respectively.
As to `CCN(CC)CCCC(=O)Nc1ccc(Nc2nc(-c3ccccc3NC(=O)CCCN(CC)CC)nc3ccccc23)cc1`, the IC50 at 48 h in data set [1] is over 50 µM. The 50% inhibitory concentration (IC50) is 21 µM in data set [2], 27.3 µM in data set [3], 24.5 µM in data set [4] and 32.5 µM in data set [5]. Besides, the Selectivity ratio in [7] is over 18.5. Further, the values for the equilibrium dissociation constant (Kd) in data set [8] and in data set [9] were over 10 µM and 0.54 µM, respectively. Further, the outcome in data set [10] was Active. Further, the ΔTm turned out to be 0.9 °C in [11] and 13.6 °C in data set [12].
Consider `O=C(CCN1CCCCC1)Nc1ccc(Nc2nc(-c3ccccc3NC(=O)CCN3CCCCC3)nc3ccccc23)cc1`, for which the concentration for half-maximal inhibition (IC50) at 48 h in data set [1] came out at 6.3 µM. For the same compound, the concentration for half-maximal inhibition (IC50) in data set [2] was found to be 4.5 µM; in data set [3] it was 1.3 µM; in [4] it was 7.5 µM; in data set [5] it was 7.4 µM. Further, the result in [6], in data set [10] and in data set [13] was Active. Besides, in [7], the Selectivity ratio is over 45.4. Further, the Kd in [8] was over 10 µM; in [9] it was 0.22 µM. The ΔTm in data set [11] turned out to be 1.4 °C; in data set [12] it was 17.9 °C.
Take `CN(C)CCCNCCC(=O)Nc1ccc(Nc2nc(-c3ccccc3NC(=O)CCNCCCN(C)C)nc3ccccc23)cc1`: in [1], the IC50 at 48 h is over 50 µM. Moreover, the IC50 in data set [2], in [3], in data set [4] and in [5] was over 50 µM each time. In data set [7], the Selectivity ratio was 10.3. Further, the results for the dissociation constant (Kd) in data set [8] and in [9] were 5.89 µM and 0.57 µM, respectively. Besides, in data set [10], the result was Active. Also, the ΔTm amounted to 3.7 °C in data set [11] and 21.8 °C in data set [12].

In general, IC50 refers to the concentration needed to halve the response being measured. For orientation: Kd means the equilibrium constant for the complex coming apart. What is called ΔTm is the change in melting temperature against a reference sample.

The values are drawn from ChEMBL document CHEMBL3865800, “Design, synthesis and biological evaluation of 4-anilinoquinazoline derivatives as new c-myc G-quadruplex ligands” (Eur J Med Chem, 2016).
